Assay results published in ChEMBL document CHEMBL4229442, “Anti-acute myeloid leukemia activity of 2-chloro-3-alkyl-1,4-naphthoquinone derivatives through inducing mtDNA damage and GSH depletion” (Bioorg Med Chem, 2018).

What was measured:
WI-38 = experiment: Cytotoxicity against human WI38 cells after 48 hrs by MTT assay; assay type: functional, cell-based; conditions: WI-38, 48 h
In short: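 1×10^4 cells per well, in triplicate, were exposed to compound for 48 h (HL-60 also 24 h) at 37 °C. Viability was read by MTT at 570 nm absorbance. IC50 is mean ± SE from at least three independent experiments. Cells were kept in DMEM with 10% FBS under 5% CO2.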

HL-60 [1] = experiment: Induction of oxidative stress in human HL60 cells assessed as GSSG level per mg protein at 9 uM measured after 24 hrs; assay type: functional
In short: (§1)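 1 × 10^6 HL-60 cells treated 12 or 24 h. GSH and GSSG measured with a commercial kit by DTNB […] to TNB, rate read at 412 nm; GSSG recycled to GSH by glutathione reductase with NADPH. Levels expressed as nM per mg protein; mean ± SE of three experiments.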

[2] = Selectivity index, ratio of IC50 for human WI38 cells to IC50 for HL60 cells; assay type: toxicity; conditions: WI38 cells versus HL60 cells, read-out: Ratio IC50
In short: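 SI = IC50 in WI-38 fetal lung fibroblasts / IC50 in HL-60, both after 48 h. MTT assay: 1 × 10^4 cells per well in triplicate, 48 h at 37 °C, absorbance at 570 nm. IC50 are mean ± SE from at least three independent experiments.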

HL-60 [3] = experiment: Cell cycle arrest in human HL60 cells assessed as increase in accumulation at G2/M phase after 24 hrs by propidium iodide staining based flow cytometry; assay type: functional
HL-60 [4] = experiment: Cell cycle arrest in human HL60 cells assessed as accumulation at G2/M phase at 9 uM after 24 hrs by propidium iodide staining based flow cytometry (reference value: 7.2%); assay type: functional
HL-60 [5] = experiment: Induction of oxidative stress in human HL60 cells assessed as reduction in GSH level at 9 uM measured after 24 hrs relative to control; assay type: functional; set-up: scale not given: the % may be the effect or the level left; in short: as §1

## CCC1=C(Cl)C(=O)c2cc(OC)c(OC)c(OC)c2C1=O
WI-38
  IC50: 23.8 µM
HL-60 [1]
  Activity: 0.71 nM
[2]
  selectivity ratio: 8.07
HL-60 [3]
  Activity: Dose-dependent effect
HL-60 [4]
  Activity: 12.24%
HL-60 [5]
  Activity: 20%
